Assay results pooled from the literature.
Cell line: UACC-257
Observed: cell growth or viability

SMILES | technique | concentration | endpoint | result
O=C1Nc2ccccc2C1=NNc1nnc2n1N=C(c1ccccc1)CS2 | SRB | 10 µM | inhibition | 11%
COc1ccc(-c2ccc(-c3ccc(C(=N)N)nc3)s2)cc1Cl | SRB | – | GI50 | 1880 nM
COc1ccc(C(=O)/C=C/c2cccc(Cl)c2Cl)cc1S(N)(=O)=O | SRB | 10 µM | inhibition | 65%
NC(=O)c1cc(Cl)ccc1NC(=O)COc1ccccc1 | – | – | GI50 | > 100000 nM
COc1ccc(C(=O)/C=C/c2cc3c(cc2Br)OCO3)cc1S(N)(=O)=O | SRB | 10 µM | inhibition | 36%
O=C1NC(=NCc2cccs2)S/C1=C\c1ccc2ncccc2c1 | – | – | IC50 | > 10000 nM
COc1ccc(C2=Nn3c(NN=C4C(=O)Nc5ccc(Cl)cc54)nnc3SC2)cc1 | SRB | 10 µM | inhibition | 27%
O=C1NCCc2[nH]c(-c3ccncc3)cc21 | – | – | IC50 | > 10000 nM
COc1cc(-c2ccc(-c3ccc(C(=N)N)nc3)s2)cc(OC)c1OC | SRB | – | GI50 | 2150 nM
